ChEMBL document CHEMBL1629491, “Post Groebke-Blackburn multicomponent protocol: synthesis of new polyfunctional imidazo[1,2-a]pyridine and imidazo[1,2-a]pyrimidine derivatives as potential antimicrobial agents” (2010)
Values after ≈ are worked out from the molar mass of the structure shown.

What was measured:
Format in all cases: functional
[1] = tested on: Escherichia coli; experiment: Antimicrobial activity against Escherichia coli after 24 hrs […]
In short: (§1)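 Broth microdilution MIC. Bacteria were grown in Luria broth (1% tryptone, 0.5% yeast extract, 0.5% NaCl, pH 7.2) at 37 °C for 24 h. Mid-log cultures were read at OD540 and diluted to OD 0.004 (5 × 10⁵ CFU/mL) before inoculation. Compounds in DMSO were given as eleven twofold serial dilutions, and plates were incubated at 37 °C for 24 h. MIC was the lowest concentration with no visible growth by turbidity. Cefixime, amoxicillin and vancomycin were the positive controls.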

[2] = tested on: Pseudomonas aeruginosa; experiment: Antimicrobial activity against Pseudomonas aeruginosa after 24 hrs […]; in short: as §1
[3] = tested on: Klebsiella aerogenes; experiment: Antimicrobial activity against Enterobacter aerogenes after 24 hrs […]; in short: as §1
[4] = tested on: Staphylococcus aureus; experiment: Antimicrobial activity against Staphylococcus aureus after 24 hrs […]; in short: as §1
[5] = tested on: Enterococcus faecalis; experiment: Antimicrobial activity against Enterococcus faecalis after 24 hrs […]; in short: as §1
[6] = tested on: Priestia megaterium; experiment: Antimicrobial activity against Bacillus megaterium after 24 hrs […]; in short: as §1

SMILES	MIC [1] [µg/mL]	MIC [2] [µg/mL]	MIC [3] [µg/mL]	MIC [4] [µg/mL]	MIC [5] [µg/mL]	MIC [6] [µg/mL]
O=[N+]([O-])c1ccc2nc(-c3ccc4nc(-c5ccc(Br)cc5)c(Nc5ccccc5)n4c3)[nH]c2c1	11.3 (≈ 21.5 µM)	14.5 (≈ 27.6 µM)	12.8 (≈ 24.5 µM)	10.3 (≈ 19.6 µM)	13.4 (≈ 25.4 µM)	17.5 (≈ 33.4 µM)
Cc1ccc(-c2nc3ccc(-c4nc5ccc(Oc6ccccc6)cc5[nH]4)cn3c2Nc2ccccc2)cc1	34.8 (≈ 68.5 µM)	45.4 (≈ 89.5 µM)	57.3 (≈ 113 µM)	54.9 (≈ 108 µM)	46.5 (≈ 91.6 µM)	65.5 (≈ 129 µM)
Cc1ccc(-c2nc3ccc(-c4nc5ccc(Br)cc5[nH]4)cn3c2Nc2ccccc2)cc1	3.18 (≈ 6.43 µM)	5.22 (≈ 10.6 µM)	7.15 (≈ 14.5 µM)	5.11 (≈ 10.3 µM)	6.28 (≈ 12.7 µM)	14 (≈ 28.2 µM)
Fc1ccc2nc(-c3ccc4nc(-c5ccc(Br)cc5)c(Nc5ccccc5)n4c3)[nH]c2c1	2.15 (≈ 4.31 µM)	3.44 (≈ 6.9 µM)	2.05 (≈ 4.11 µM)	1.51 (≈ 3.03 µM)	5.23 (≈ 10.5 µM)	10.2 (≈ 20.6 µM)
Fc1ccc2nc(-c3ccc4nc(-c5ccc(Oc6ccccc6)cc5)c(Nc5ccccc5)n4c3)[nH]c2c1	10.7 (≈ 20.9 µM)	12.4 (≈ 24.3 µM)	11.5 (≈ 22.6 µM)	12.1 (≈ 23.7 µM)	15.3 (≈ 29.9 µM)	21.6 (≈ 42.2 µM)
Brc1ccc(-c2nc3ccc(-c4nc5ccc(Oc6ccccc6)cc5[nH]4)cn3c2Nc2ccccc2)cc1	31.8 (≈ 55.6 µM)	41.1 (≈ 71.8 µM)	58.5 (≈ 102 µM)	56.2 (≈ 98.1 µM)	44.7 (≈ 78.1 µM)	58.7 (≈ 102 µM)
Cc1ccc2nc(-c3ccc4nc(-c5ccc(Br)cc5)c(Nc5ccccc5)n4c3)[nH]c2c1	10.3 (≈ 20.9 µM)	13.4 (≈ 27 µM)	11.8 (≈ 23.8 µM)	9.51 (≈ 19.2 µM)	13.6 (≈ 27.6 µM)	18.6 (≈ 37.6 µM)
Fc1ccc(-c2cnc(-c3ccc4nc(-c5ccc(Br)cc5)c(Nc5ccccc5)n4c3)[nH]2)cc1	1.33 (≈ 2.54 µM)	2.12 (≈ 4.04 µM)	1.55 (≈ 2.96 µM)	0.72 (≈ 1.37 µM)	3.17 (≈ 6.05 µM)	8.34 (≈ 15.9 µM)
Brc1ccc(-c2cnc(-c3ccc4nc(-c5ccc(Oc6ccccc6)cc5)c(Nc5ccccc5)n4c3)[nH]2)cc1	12.2 (≈ 20.4 µM)	11.8 (≈ 19.7 µM)	10.7 (≈ 17.9 µM)	10.2 (≈ 17.1 µM)	13.7 (≈ 22.9 µM)	19.9 (≈ 33.2 µM)
Clc1ccc(-c2cnc(-c3ccc4nc(-c5ccc(Br)cc5)c(Nc5ccccc5)n4c3)[nH]2)cc1	1.42 (≈ 2.63 µM)	2.52 (≈ 4.66 µM)	1.17 (≈ 2.16 µM)	0.93 (≈ 1.72 µM)	2.96 (≈ 5.47 µM)	9.13 (≈ 16.9 µM)
Brc1ccc(-c2nc3ccc(-c4ncc(-c5ccc(Oc6ccccc6)cc5)[nH]4)cn3c2Nc2ccccc2)cc1	33.3 (≈ 55.6 µM)	44.3 (≈ 74 µM)	53.4 (≈ 89.2 µM)	58.4 (≈ 97.5 µM)	39.6 (≈ 66.2 µM)	53.2 (≈ 88.8 µM)
Fc1ccc(-c2nnc(-c3ccc4nc(-c5ccc(Br)cc5)c(Nc5ccccc5)n4c3)o2)cc1	1.11 (≈ 2.11 µM)	2.43 (≈ 4.62 µM)	0.85 (≈ 1.61 µM)	0.51 (≈ 0.969 µM)	1.57 (≈ 2.98 µM)	4.97 (≈ 9.44 µM)
Fc1ccc(-c2nnc(-c3ccc4nc(-c5ccc(Oc6ccccc6)cc5)c(Nc5ccccc5)n4c3)o2)cc1	11.7 (≈ 21.7 µM)	9.64 (≈ 17.9 µM)	8.42 (≈ 15.6 µM)	11.1 (≈ 20.6 µM)	12.6 (≈ 23.3 µM)	17.4 (≈ 32.3 µM)
Cc1ccc(-c2nc3ccc(-c4nnc(-c5ccc([N+](=O)[O-])cc5)o4)cn3c2Nc2ccccc2)cc1	13.4 (≈ 27.5 µM)	12.6 (≈ 25.7 µM)	10.2 (≈ 20.8 µM)	9.85 (≈ 20.2 µM)	11.4 (≈ 23.3 µM)	15.5 (≈ 31.7 µM)
Cc1ccc(-c2nnc(-c3ccc4nc(-c5ccc(Br)cc5)c(Nc5ccccc5)n4c3)o2)cc1	12.4 (≈ 23.7 µM)	10.2 (≈ 19.5 µM)	11.3 (≈ 21.6 µM)	12.3 (≈ 23.5 µM)	11.8 (≈ 22.6 µM)	16.6 (≈ 31.7 µM)
O=[N+]([O-])c1ccc(-c2nnc(-c3ccc4nc(-c5ccc(Br)cc5)c(Nc5ccccc5)n4c3)o2)cc1	7.37 (≈ 13.3 µM)	5.45 (≈ 9.85 µM)	4.12 (≈ 7.45 µM)	6.36 (≈ 11.5 µM)	8.22 (≈ 14.9 µM)	12.7 (≈ 23 µM)
Fc1ccc2nc(-c3cnc4nc(-c5ccc(Br)cc5)c(Nc5ccccc5)n4c3)[nH]c2c1	2.29 (≈ 4.59 µM)	2.85 (≈ 5.71 µM)	2.25 (≈ 4.51 µM)	1.23 (≈ 2.46 µM)	6.64 (≈ 13.3 µM)	11.7 (≈ 23.5 µM)

SMILES	MIC [1] [µg/mL]	MIC [2] [µg/mL]	MIC [3] [µg/mL]	MIC [4] [µg/mL]	MIC [5] [µg/mL]	MIC [6] [µg/mL]
Clc1ccc2nc(-c3cnc4nc(-c5ccc(Br)cc5)c(Nc5ccccc5)n4c3)[nH]c2c1	2.78 (≈ 5.39 µM)	2.55 (≈ 4.94 µM)	2.75 (≈ 5.33 µM)	1.84 (≈ 3.57 µM)	5.87 (≈ 11.4 µM)	13.7 (≈ 26.6 µM)
Cc1ccc(-c2nc3ncc(-c4nc5ccc(F)cc5[nH]4)cn3c2Nc2ccccc2)cc1	3.44 (≈ 7.92 µM)	4.72 (≈ 10.9 µM)	6.18 (≈ 14.2 µM)	6.32 (≈ 14.5 µM)	5.76 (≈ 13.3 µM)	17.2 (≈ 39.5 µM)
Fc1ccc2nc(-c3cnc4nc(-c5ccc(Oc6ccccc6)cc5)c(Nc5ccccc5)n4c3)[nH]c2c1	10.5 (≈ 20.5 µM)	7.38 (≈ 14.4 µM)	6.12 (≈ 11.9 µM)	9.43 (≈ 18.4 µM)	10.4 (≈ 20.3 µM)	19.8 (≈ 38.6 µM)
O=[N+]([O-])c1ccc2nc(-c3cnc4nc(-c5ccc(Br)cc5)c(Nc5ccccc5)n4c3)[nH]c2c1	11.7 (≈ 22.2 µM)	12.2 (≈ 23.2 µM)	10.6 (≈ 20.2 µM)	9.32 (≈ 17.7 µM)	11.4 (≈ 21.8 µM)	15.4 (≈ 29.3 µM)
O=[N+]([O-])c1ccc(-c2cnc(-c3cnc4nc(-c5ccc(Br)cc5)c(Nc5ccccc5)n4c3)[nH]2)cc1	5.33 (≈ 9.65 µM)	7.81 (≈ 14.1 µM)	9.33 (≈ 16.9 µM)	4.22 (≈ 7.64 µM)	9.61 (≈ 17.4 µM)	17.4 (≈ 31.6 µM)
Fc1ccc(-c2cnc(-c3cnc4nc(-c5ccc(Br)cc5)c(Nc5ccccc5)n4c3)[nH]2)cc1	1.15 (≈ 2.19 µM)	2.34 (≈ 4.45 µM)	1.11 (≈ 2.11 µM)	0.63 (≈ 1.2 µM)	4.21 (≈ 8.01 µM)	9.17 (≈ 17.5 µM)
Clc1ccc(-c2cnc(-c3cnc4nc(-c5ccc(Br)cc5)c(Nc5ccccc5)n4c3)[nH]2)cc1	3.11 (≈ 5.74 µM)	1.82 (≈ 3.36 µM)	1.89 (≈ 3.49 µM)	1.76 (≈ 3.25 µM)	4.28 (≈ 7.9 µM)	11.6 (≈ 21.5 µM)
Cc1ccc(-c2cnc(-c3cnc4nc(-c5ccc(Br)cc5)c(Nc5ccccc5)n4c3)[nH]2)cc1	8.11 (≈ 15.6 µM)	11.4 (≈ 22 µM)	10.8 (≈ 20.8 µM)	9.49 (≈ 18.2 µM)	11.7 (≈ 22.4 µM)	15.6 (≈ 29.8 µM)
Fc1ccc(-c2nnc(-c3cnc4nc(-c5ccc(Br)cc5)c(Nc5ccccc5)n4c3)o2)cc1	1.33 (≈ 2.52 µM)	1.87 (≈ 3.55 µM)	0.94 (≈ 1.78 µM)	0.64 (≈ 1.21 µM)	1.92 (≈ 3.64 µM)	5.45 (≈ 10.3 µM)
Cc1ccc(-c2nc3ncc(-c4nnc(-c5ccc(F)cc5)o4)cn3c2Nc2ccccc2)cc1	2.78 (≈ 6.01 µM)	3.65 (≈ 7.89 µM)	5.29 (≈ 11.4 µM)	5.47 (≈ 11.8 µM)	4.58 (≈ 9.9 µM)	15.3 (≈ 33.1 µM)
O=[N+]([O-])c1ccc(-c2nnc(-c3cnc4nc(-c5ccc(Br)cc5)c(Nc5ccccc5)n4c3)o2)cc1	3.12 (≈ 5.63 µM)	4.45 (≈ 8.03 µM)	2.23 (≈ 4.02 µM)	3.35 (≈ 6.04 µM)	6.18 (≈ 11.1 µM)	11.2 (≈ 20.2 µM)
Clc1ccc(-c2nnc(-c3cnc4nc(-c5ccc(Br)cc5)c(Nc5ccccc5)n4c3)o2)cc1	2.34 (≈ 4.3 µM)	1.56 (≈ 2.87 µM)	3.16 (≈ 5.81 µM)	2.45 (≈ 4.51 µM)	5.37 (≈ 9.87 µM)	8.45 (≈ 15.5 µM)
Cc1ccc(-c2nnc(-c3cnc4nc(-c5ccc(Br)cc5)c(Nc5ccccc5)n4c3)o2)cc1	8.56 (≈ 16.4 µM)	7.64 (≈ 14.6 µM)	6.43 (≈ 12.3 µM)	5.31 (≈ 10.1 µM)	8.71 (≈ 16.6 µM)	13.6 (≈ 26 µM)
CC1(C)S[C@@H]2[C@H](NC(=O)[C@H](N)c3ccc(O)cc3)C(=O)N2[C@H]1C(=O)O [AMOXICILLIN]	16.4 (≈ 45 µM)	14.5 (≈ 39.8 µM)	3.65 (≈ 9.99 µM)	13.3 (≈ 36.5 µM)	1.22 (≈ 3.34 µM)	2.75 (≈ 7.53 µM)
C=CC1=C(C(=O)O)N2C(=O)[C@@H](NC(=O)/C(=N\OCC(=O)O)c3csc(N)n3)[C@H]2SC1 [CEFIXIME]	2.34 (≈ 5.16 µM)	17.2 (≈ 38 µM)	28.2 (≈ 62.1 µM)	33.9 (≈ 74.7 µM)	27.9 (≈ 61.6 µM)	128 (≈ 282 µM)
CN[C@H](CC(C)C)C(=O)N[C@H]1C(=O)N[C@@H](CC(N)=O)C(=O)N[C@H]2C(=O)N[C@H]3C(=O)N[C@H](C(=O)N[C@H](C(=O)O)c4cc(O)cc(O)c4-c4cc3ccc4O)[C@H](O)c3ccc(c(Cl)c3)Oc3cc2cc(c3O[C@@H]2O[C@H](CO)[C@@H](O)[C@H](O)[C@H]2O[C@H]2C[C@](C)(N)[C@H](O)[C@H](C)O2)Oc2ccc(cc2Cl)[C@H]1O [VANCOMYCIN]	6.65 (≈ 4.59 µM)	23.5 (≈ 16.2 µM)	0.52 (≈ 0.359 µM)	2.75 (≈ 1.9 µM)	4.21 (≈ 2.9 µM)	6.37 (≈ 4.4 µM)
